Assay outcomes: PubChem BioAssay, several laboratories
Compounds with a hit are over-represented: about 12% of the library has one in this group of screens.
RAM inhibit – inhibitors of the yeast RAM network, primary screen, dse1pr::URA3 reporter, 5-FOA selection. AID 868, 2007. inhibition, % at 50 µM. S. cerevisiae dse1pr::URA3 reporter, 5-FOA growth OD615, 2 d; analog-sensitive cbk1-as2 kinase mutant strain. 1.8% of 190,000 active;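 active means inhibition above a set limit, 3 SD over mean compound inhibition, cut at about 8.4% in these data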;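 further: inhibition rescues growth on 5-FOA so higher OD means more RAM inhibition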
ABCB1 inh – ABCB1 efflux pump inhibitors, primary screen, cell-based, multiplex, flow cytometry, ABCG2 counter-screen. ATP-dependent translocase ABCB1 (Homo sapiens), P08183. CCRF-Adr cells, JC-1 efflux. inhibition, % at 6.6 µM. 0.067% of 190,000 active; in the data active means inhibition above about 40%;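 further: higher value means more JC-1 retained so stronger ABCB1 efflux block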
ABCG2 inh – ABCG2 efflux pump inhibitors, primary screen, multiplex with ABCB1, IgMXP3 cells, flow cytometry. Broad substrate specificity ATP-binding cassette transporter ABCG2 (Homo sapiens), Q9UNQ0. AID 1325, 2008. JC-1 efflux. 0.1% of 190,000 active. inhibition, % at 6.6 µM;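 active means inhibition above 80%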
Target sequence (Q9UNQ0 whole entry, looked up): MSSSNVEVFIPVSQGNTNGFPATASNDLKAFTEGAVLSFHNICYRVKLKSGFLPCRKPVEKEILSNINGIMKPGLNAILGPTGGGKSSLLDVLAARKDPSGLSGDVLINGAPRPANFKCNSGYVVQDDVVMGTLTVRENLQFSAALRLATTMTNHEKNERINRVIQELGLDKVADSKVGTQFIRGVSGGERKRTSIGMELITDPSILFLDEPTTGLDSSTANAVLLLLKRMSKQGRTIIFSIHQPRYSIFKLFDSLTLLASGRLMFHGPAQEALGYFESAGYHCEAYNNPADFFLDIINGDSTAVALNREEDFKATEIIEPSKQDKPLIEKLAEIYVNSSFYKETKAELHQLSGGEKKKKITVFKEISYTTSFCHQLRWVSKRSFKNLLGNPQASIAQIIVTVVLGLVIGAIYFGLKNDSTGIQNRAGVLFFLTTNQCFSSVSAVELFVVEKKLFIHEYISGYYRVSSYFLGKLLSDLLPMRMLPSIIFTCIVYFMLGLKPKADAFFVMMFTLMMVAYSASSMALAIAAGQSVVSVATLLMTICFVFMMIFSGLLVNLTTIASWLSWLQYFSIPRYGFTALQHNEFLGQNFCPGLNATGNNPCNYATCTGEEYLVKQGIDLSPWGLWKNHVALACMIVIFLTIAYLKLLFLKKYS
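Test system: IgMXP3 (ABCG2) plus far-red-tagged CCRF-Adr (ABCB1) cells / Amount: 3 million cells/mL in well / Reagent: JC-1 transporter substrate / Timing: 10 min compound exposure, 25 °C / Signal: flow cytometry, 530 nm JC-1 signal / Read-out: percent efflux inhibition, scaled nicardipine 100% to DMSO 0% / Benchmarks: nicardipine as high control, DMSO as low control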
WT yeast gro inh – growth inhibition of WT strain, primary screen, mitochondrial fusion inhibitor project, WT and mutant strains, chemical genetic; mitochondrial fusion phenotypic screen; inhibition, % at 10 µM; 2.1% of 190,000 active; AID 1362, 2008; in the data active means inhibition above about 58%; tested in S. cerevisiae
L major viab – Leishmania major promastigote growth inhibition, primary screen; 9% of 200,000 active; inhibition, % at 10 µM; Leishmania major promastigotes, resazurin fluorescence viability; in the data active means inhibition above about 50%;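 further: promastigotes grown with compound for 44 hours at 28 °C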
Each line names hits and unclear results; the compound was inactive in the other large screens.

Oc1c(N=Nc2ccccn2)ccc2ccccc12	L major viab 100.2
COc1cc(C(=S)N2CCCC2)ccc1O	none
Cc1ccc(S(=O)(=O)C(C)C(=O)c2ccc3c(c2)OCCO3)cc1 (stereo not given)	none
COc1ccc(N(CC(=O)Nc2ccc(OC)cc2OC)S(=O)(=O)c2ccccc2)cc1	none
O=C(COc1ccc(Cl)cc1Cl)NCC(=O)N/N=C/c1c[nH]c2ccccc12	RAM inhibit 9.8, L major viab 70
CN1CCN(CC(O)(c2ccc(Cl)cc2)c2ccc(Cl)cc2)CC1	WT yeast gro inh 82, L major viab 53
CC(=O)c1cc(CN2CCN(CC=C(C)C)C(CCO)C2)cs1 (stereo not given)	none
COc1cccc2[nH]c3c(N4CCC(C(N)=O)CC4)ncnc3c12	none
CCOC(=O)c1c(C)[nH]c(C(=O)COC(=O)CNC(=O)c2ccc(Cl)cc2Cl)c1C	L major viab 52
O=Nc1c(O)n(Cc2ccc(Cl)c(Cl)c2)c2ccccc12	L major viab 77
O=C(CO/N=C/c1ccccc1O)N1CCc2ccccc21	L major viab 75
OCC1(Cc2ccccc2)CCN(Cc2cnc(-c3ccc(Cl)cc3)nc2)CC1	none
C=CCn1c(-c2cccn(Cc3ccccc3)c2=O)n[nH]c1=S	none
CC(c1ccco1)N(C(=O)c1ccccc1NS(=O)(=O)c1cccc([N+](=O)[O-])c1)c1ccccn1 (stereo not given)	none
O=C(COc1ccc(Cl)cc1Cl)NCCCCc1ccccc1	WT yeast gro inh 76
CCCCCC#CCC#CCC#CCC#CCCCC(=O)O	L major viab 83.8
CC(C)(C)NC(=O)COc1ccccc1C#N	none
O=C(NCCCn1cccn1)c1cc(COc2ccc(F)cc2Cl)on1	none
Cc1cccc(-c2nnc3sc(-c4ccccc4C)nn23)c1	WT yeast gro inh 68.5
CC1(C)CC(=O)C2=C(C1)OC(N)=C(C#N)C21CCN(Cc2ccccc2)CC1	none
CC(C)C(=O)N1CCN(c2ccccc2NC(=O)c2cc([N+](=O)[O-])ccc2N2CCOCC2)CC1	none
Cc1ccc(S(=O)(=O)NC(CC(=O)NCC2CCCO2)c2ccccc2)cc1 (stereo not given)	none
COc1ccc(-c2cc(CNS(=O)(=O)c3ccc(F)cc3)on2)cc1	none
COc1ccc(NC(=S)N2CCN(CCN=CC3=C(O)CC(c4ccccc4)CC3=O)CC2)cc1 (stereo not given)	L major viab 53
CCOCCCNC(=O)C(c1ccc(OC)cc1)N(Cc1cccs1)C(=O)c1ccccn1 (stereo not given)	none
CCCCOc1ccc(CN(CCO)CCO)cc1[N+](=O)[O-]	none
CCCN(CCC)C(=O)NC1CC(=O)N(c2ccc(OC)cc2)C1 (stereo not given)	none
CC1(C)CC(=O)C2=C(C1)OC(N)=C(C#N)C21C(=O)N(Cc2ccccc2Cl)c2ccccc21 (stereo not given)	L major viab 59
N#C/C(=C\c1cccs1)c1nc2ccccc2[nH]1	L major viab 60
COc1ccc(OC(=O)c2cccc([N+](=O)[O-])c2)c(C(=O)/C=C/c2cccs2)c1	L major viab 73
CCc1cccc2c1NC(=O)C21N2CCCC2C(C(=O)c2ccc3ccccc3c2)C12C(=O)Nc1ccccc12 (stereo not given)	L major viab 82
CC(=O)N1c2ccccc2N(Cc2ccc(C)cc2C)C(=O)C1(C)C	L major viab 93.7
COc1ccc(-n2cnc3cc(C(=O)NCCN4CCOCC4)ccc32)cc1	none
O=C(C1CCC(Cn2c(=S)[nH]c3ccccc3c2=O)CC1)N1CCN(c2ccccc2)CC1 (stereo not given)	L major viab 99 (no result: RAM inhibit, ABCB1 inh, ABCG2 inh, WT yeast gro inh)
CSc1cccc(NC(=O)CCCOc2ccc(Cl)cc2Cl)c1	RAM inhibit 11
O=C(CCc1ccccc1)NC(=S)Nc1cccc(Br)c1	WT yeast gro inh 58.8
CCC(Oc1ccccc1)C(=O)Nc1nc2ccccc2[nH]1 (stereo not given)	L major viab 100
O=C(Nc1cccc(-c2nnc(-c3ccco3)o2)c1)C(c1ccccc1)c1ccccc1	L major viab 99.9
C=CCn1c(SC)nc2sc3c(c2c1=O)CCc1ccccc1-3	RAM inhibit 9.0, L major viab 54.4
COc1ccc(OC)c(Nc2nc(-c3sc(NC(=O)C(C)(C)C)nc3C)cs2)c1	L major viab 93
CN(CC(=O)Nc1ccccc1Sc1ccccc1)C1CCCCC1	WT yeast gro inh 76
CC(C)[C@H](NC(=O)c1ccc(Cl)c([N+](=O)[O-])c1)C(=O)NCc1ccc(Cl)cc1Cl	L major viab 52.5
Cc1ccc(CN2CCN(/N=C/c3ccc(C)s3)CC2)cc1	L major viab 68
CCOC(=O)C1CC2CC(C1)CN(C(=O)C1CCCCC1)C2 (stereo not given)	none
CCN1C(=O)[C@H]2[C@H]3[C@H](O)[C@H](O)C/C(=N\OC[C@@H](C)[C@H](OCc4ccccc4)C(C)C)[C@@H]3CC[C@H]2C1=O	none
COc1cccc(NC(=O)CSc2nnc(-c3cccc(OC(C)C)c3)n2N)c1	RAM inhibit 11
COc1ccc(-c2csc(Nc3ncccc3C)n2)cc1	WT yeast gro inh 75.7
Cc1cc(C)cc(NC(=S)N(CCCN2CCN(C)CC2)Cc2cccs2)c1	none
CCOc1ccc(C(C)=O)cc1CSC(=N)N	none
CC(C)c1ccc(-n2cnn(-c3ncccc3[N+](=O)[O-])c2=O)cc1	none
COc1ccc(Cl)cc1Nc1nc(-c2sc(NC(=O)C(C)(C)C)nc2C)cs1	L major viab 96
COc1ccc(/C=C/C(=O)N2CCCc3ccccc32)cc1	L major viab 60
S=c1[nH]nc(Cc2sc(-c3ccccc3)nc2-c2ccccc2)o1	none
OC(COc1ccc2ccccc2c1)CN1CCCC1 (stereo not given)	L major viab 74.1
Nc1ccc(C(=O)N/N=C\C=C\c2ccc([N+](=O)[O-])cc2)cc1	none
NC(=O)c1ccsc1NC(=O)CSc1nc2ccccc2c(=O)n1CCCO	RAM inhibit 8.9
O=c1c2ccccc2n(Cc2ccc(F)cc2)c(=O)n1C1CCCC1	WT yeast gro inh 77
COc1ccc(Nc2nc(Nc3ccc(OC)cc3)nc(-n3[nH]c(=O)c(C)c3C)n2)cc1	L major viab 100
O=C(COC(=O)C1CC(=O)N(Cc2ccccc2)C1)Nc1ccccc1F (stereo not given)	none
COc1ccc(NC(=O)c2cccc(NC(=O)C(C)C)c2)c([N+](=O)[O-])c1	L major viab 73
O=C(Nc1nccs1)C1CC(=O)N(c2ccc(Cl)cc2)C1 (stereo not given)	none
COc1ccccc1N1C(=O)CC(Sc2n[nH]c(-c3cccc(C)c3)n2)C1=O (stereo not given)	none
CN(C)/C=N/C(=S)Nc1ccc(Cl)cc1Cl	none
Cc1ccc(-c2nc3ccccc3c(=O)n2CCN2CCOCC2)cc1	none
